Consider 34 compounds from ChEMBL document CHEMBL1153353, “Probing of the cis-5-phenyl proline scaffold as a platform for the synthesis of mechanism-based inhibitors of the Staphylococcus aureus sortase SrtA isoform” (Bioorg Med Chem, 2009).

Active and inactive are the calls of the source. No cut-off for these calls is given here.

One test concerns the target T1, Sortase A (Staphylococcus aureus) (UniProt Q9S446).
T1 sequence (whole entry): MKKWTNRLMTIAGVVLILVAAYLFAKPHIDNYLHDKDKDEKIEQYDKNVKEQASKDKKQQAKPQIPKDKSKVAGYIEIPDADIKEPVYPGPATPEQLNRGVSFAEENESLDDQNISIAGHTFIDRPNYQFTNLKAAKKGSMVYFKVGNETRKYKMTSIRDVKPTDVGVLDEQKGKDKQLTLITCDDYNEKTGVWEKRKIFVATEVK
Nature of the test: Inhibition of 6-His tagged Staphylococcus aureus recombinant sortase delta N24 expressed in Escherichia coli BL21 (DE3) at 1 mM. Summed up: (§1)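 His6-SrtAΔN24 (1 μM) was pre-incubated with inhibitor for 30 min at 37°C in 300 mM Tris pH 7.5, 150 mM NaCl, 5 mM CaCl2, 0.1% CHAPS and 2% DMSO. The reaction was started with 2 mM Abz-LPETG-Dap(DNP)-NH2 plus 2 mM NH2-Gly5-OH, run 30 min at 37°C, and quenched with 1.2 M HCl. Substrate and product were separated by reverse-phase HPLC and read at 355 nm. Percent substrate conversion came from peak areas.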
For `Cc1cn(C[C@@H]2C[C@H](C#N)[C@H](c3ccccc3)N2C)c(=O)[nH]c1=O` (racemic), the inhibition is 6%.

The target in the next test is T1, Sortase A (Staphylococcus aureus). Briefly: Inhibition of 6-His tagged Staphylococcus aureus recombinant sortase delta N24 expressed in Escherichia coli BL21 (DE3) at 5 mM. Summed up: as §1
Regarding `C=CS(=O)(=O)[C@H]1C[C@@H](C(=O)OC)N[C@H]1c1ccccc1` (racemic), the result was Active.

For the compound `C=CS(=O)(=O)[C@H]1C[C@@H](C(=O)OC)N[C@H]1c1cccc(F)c1` (racemic), the outcome was Active.

`C=CS(=O)(=O)[C@H]1C[C@@H](C(=O)OC)N[C@H]1c1ccccc1F` (racemic): the result was Active.

Consider `COC(=O)[C@@H]1C[C@@H](C#N)[C@H](c2cccc(Cl)c2)N1` (racemic), for which the result was inactive.

For the compound `COC(=O)[C@@H]1C[C@@H](C#N)[C@H](c2cccc(F)c2)N1` (racemic), the outcome was inactive.

For `COC(=O)[C@@H]1C[C@@H](C#N)[C@H](c2cccc(F)c2F)N1` (racemic), the result was inactive.

With `COC(=O)[C@@H]1C[C@@H](C#N)[C@H](c2ccccc2)N1` (racemic), the inhibition worked out at 20%.

On to `COC(=O)[C@@H]1C[C@@H](C#N)[C@H](c2ccccc2F)N1` (racemic), for which the inhibition was 20%.

Turning to `COC(=O)[C@@H]1C[C@H](C#N)[C@H](c2cccc(Cl)c2)N1` (racemic), the inhibition was determined as 20%.

On to `COC(=O)[C@@H]1C[C@H](C#N)[C@H](c2cccc(F)c2)N1` (racemic), for which the outcome was inactive.

With `COC(=O)[C@@H]1C[C@H](C#N)[C@H](c2cccc(F)c2F)N1` (racemic), the result was inactive.

For the compound `COC(=O)[C@@H]1C[C@H](C#N)[C@H](c2cccc(F)c2F)N1C` (racemic), the outcome was inactive.

On to `COC(=O)[C@@H]1C[C@H](C#N)[C@H](c2ccccc2)N1` (racemic), for which the result was inactive.

`COC(=O)[C@@H]1C[C@H](C#N)[C@H](c2ccccc2)N1C` (racemic): the outcome was inactive.

Take `COC(=O)[C@@H]1C[C@H](C#N)[C@H](c2ccccc2F)N1` (racemic): the inhibition was 20%.

`COC(=O)[C@@H]1C[C@H](C#N)[C@H](c2ccccc2F)N1C` (racemic): the inhibition is 20%.

For the compound `COC(=O)[C@]1(C)C[C@@H](C#N)[C@H](c2ccc(Cl)cc2)N1` (racemic), the result was inactive.

For `COC(=O)[C@]1(C)C[C@@H](C#N)[C@H](c2ccccc2C)N1` (racemic), the result was inactive.

Consider `COC(=O)[C@]1(C)C[C@@H](C#N)[C@H](c2ccccc2Cl)N1` (racemic), for which the result was inactive.

With `COC(=O)[C@]1(C)C[C@H](C#N)[C@H](c2ccc(Cl)cc2)N1` (racemic), the result was inactive.

Take `COC(=O)[C@]1(C)C[C@H](C#N)[C@H](c2ccccc2C)N1` (racemic): the outcome was inactive.

Turning to `COC(=O)[C@]1(C)C[C@H](C#N)[C@H](c2ccccc2C)N1C` (racemic), the outcome was inactive.

On to `COC(=O)[C@]1(C)C[C@H](C#N)[C@H](c2ccccc2Cl)N1` (racemic), for which the outcome was inactive.

Take `COC(=O)[C@]1(C)C[C@H](C#N)[C@H](c2ccccc2Cl)N1C` (racemic): the inhibition came to 20%.

In the case of `Cc1cn(C[C@@H]2C[C@H](C#N)[C@H](c3ccccc3)N2C)c(=O)[nH]c1=O` (racemic), the result was inactive.

For the next test, the target named is T2, Sortase A (Staphylococcus aureus, UniProt Q9S446).
T2 sequence (Q9S446 whole entry): T1 sequence (whole entry)
Nature of the test: Inhibition of 6-His tagged Staphylococcus aureus recombinant sortase delta N24 expressed in Escherichia coli BL21 (DE3). Summed up:
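N-terminally His6-tagged SrtA lacking residues 1-24, Ni-chelate purified. 1 μM enzyme pre-incubated with inhibitor 30 min at 37°C, then 2 mM Abz-LPETG-Dap(DNP)-NH2 plus 2 mM NH2-Gly5-OH added. Buffer: 300 mM Tris pH 7.5, 150 mM NaCl, 5 mM CaCl2, 0.1% CHAPS, 2% DMSO. Ran 30 min at 37°C, HCl-quenched. Reverse-phase HPLC at 355 nm gave substrate-to-product conversion, relative to uninhibited controls.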
With `CN(C)C(=N)N.O=C(NCCSSCCNC(=O)/C(Cc1ccc(S(=O)(=O)O)c(Br)c1)=N/O)/C(Cc1ccc(O)c(Br)c1)=N/O`, the IC50 was 48.3 µM.

Turning to `C=CS(=O)(=O)[C@H]1C[C@@H](C(=O)OC)N[C@H]1c1ccccc1` (racemic), the IC50 came out at 850 µM.

`C=CS(=O)(=O)[C@H]1C[C@]2(C(=O)OC)CCC(=O)N2[C@H]1c1ccc(OC)c(OC)c1` (racemic): the IC50 is 2680 µM.

As to `C=CS(=O)(=O)[C@H]1C[C@]2(C(=O)OC)CCC(=O)N2[C@H]1c1cccnc1` (racemic), the IC50 came out at 2470 µM.

Turning to `C=CS(=O)(=O)[C@H]1C[C@@H](C(=O)OC)N[C@H]1c1cccc(F)c1` (racemic), the IC50 is 1040 µM.

On to `C=CS(=O)(=O)[C@H]1C[C@@](CCC(=O)OC)(C(=O)OC)N[C@H]1c1cccnc1` (racemic), for which the IC50 was 1860 µM.

For the compound `C=CS(=O)(=O)[C@H]1C[C@]2(C(=O)OC)CCC(=O)N2[C@H]1c1ccccc1` (racemic), the IC50 worked out at 2200 µM.

As for `C=CS(=O)(=O)[C@H]1C[C@@H](C(=O)OC)N[C@H]1c1ccccc1F` (racemic), the IC50 came to 1320 µM.

Turning to `C=CS(=O)(=O)[C@H]1C[C@@](CCC(=O)OC)(C(=O)OC)N[C@H]1c1ccc(OC)c(OC)c1` (racemic), the IC50 was > 5000 µM.

As for `C=CS(=O)(=O)c1ccccc1` [(ETHENYLSULFONYL)BENZENE], the IC50 stood at 736 µM.

For `COc1cc(/C=C/C(=O)CC(=O)/C=C/c2ccc(O)c(OC)c2)ccc1O` [CURCUMIN], the IC50 is 37.5 µM.

As for `O=c1c(O)c(-c2ccc(O)cc2O)oc2cc(O)cc(O)c12` [MORIN], the IC50 is 37.4 µM.

In general, inhibition refers to the share of the control response that was lost under treatment. The IC50 is the concentration needed to halve the response being measured.
